Rows were chosen to be rich in hits. Some 3.7% of all compounds tested hit in one or more screens of this group.
KCNK3 inh: human KCNK3 channel inhibition, primary screen. CHO-KCNK3 thallium flux, FluxOR fluorescence; active compounds read low. AID 602410. actives 0.84% (n = 340,000). B-score at 10 µM;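 active = B-score under library mean minus 4 SD, starting fluorescence ratio at most library mean plus 5 SD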;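 note: more negative B-score means stronger inhibition of thallium flux through KCNK3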
KCNQ1 pot: human KCNQ1 channel potentiation or activation | P51787 | CHO-K1 KCNQ1, thallium flux FluxOR fluorescence; active compounds read high | B-score at 10 µM | actives 0.35% (n = 310,000);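 active = fluorescence ratio B-score, a plate-corrected score, at least three library SD, with initial intensity B-score within 5 SD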
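System: CHO-K1 cells stably expressing KCNQ1 / Medium: assay buffer for compound exposure, DMSO matched across wells / Reagent: thallium- and potassium-containing depolarizing buffer / Compound: one concentration, matched DMSO / Incubation: 20 min compound pretreatment at room temperature / Measured by: kinetic FluxOR fluorescence, 10 s baseline plus 110 s post-stimulus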
KCNK9 inh: blocks the human KCNK9 two-pore domain potassium channel | actives 1.2% (n = 310,000) | HEK293 KCNK9, FluxOR thallium flux fluorescence; active compounds read low | Q9NPC2 | B-score at 10 µM | AID 488922;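 active = ratio B-score over 3 SD below the library mean, with starting fluorescence within 5 SD of its mean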;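 note: negative B-score means less thallium flux so channel inhibition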
KCNQ1 block: human KCNQ1 channel inhibition. P51787. CHO-K1 KCNQ1, FluxOR thallium flux fluorescence; active compounds read high. B-score at 10 µM. actives 1.3% (n = 310,000). AID 2642;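 active = compounds whose thallium flux B-score, printed positive for inhibition, exceeds three library SD while starting fluorescence stays within three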;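 note: channel opened by potassium depolarization with thallium stimulus after 20 min compound exposure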
hERG protect: shields human hERG channel from block by proarrhythmic agents | Q12809 | CHO-hERG, FluxOR thallium flux, dofetilide IC70 present | activation (rescue from dofetilide block), less the hit threshold, % at 10 µM | actives 0.51% (n = 310,000) | AID 1511;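 active = activation above the mean of controls blocked by dofetilide plus 5 SD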;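 note: thallium influx through hERG after potassium depolarization seen as dye fluorescence rise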
Target sequence (Q12809 whole entry, looked up): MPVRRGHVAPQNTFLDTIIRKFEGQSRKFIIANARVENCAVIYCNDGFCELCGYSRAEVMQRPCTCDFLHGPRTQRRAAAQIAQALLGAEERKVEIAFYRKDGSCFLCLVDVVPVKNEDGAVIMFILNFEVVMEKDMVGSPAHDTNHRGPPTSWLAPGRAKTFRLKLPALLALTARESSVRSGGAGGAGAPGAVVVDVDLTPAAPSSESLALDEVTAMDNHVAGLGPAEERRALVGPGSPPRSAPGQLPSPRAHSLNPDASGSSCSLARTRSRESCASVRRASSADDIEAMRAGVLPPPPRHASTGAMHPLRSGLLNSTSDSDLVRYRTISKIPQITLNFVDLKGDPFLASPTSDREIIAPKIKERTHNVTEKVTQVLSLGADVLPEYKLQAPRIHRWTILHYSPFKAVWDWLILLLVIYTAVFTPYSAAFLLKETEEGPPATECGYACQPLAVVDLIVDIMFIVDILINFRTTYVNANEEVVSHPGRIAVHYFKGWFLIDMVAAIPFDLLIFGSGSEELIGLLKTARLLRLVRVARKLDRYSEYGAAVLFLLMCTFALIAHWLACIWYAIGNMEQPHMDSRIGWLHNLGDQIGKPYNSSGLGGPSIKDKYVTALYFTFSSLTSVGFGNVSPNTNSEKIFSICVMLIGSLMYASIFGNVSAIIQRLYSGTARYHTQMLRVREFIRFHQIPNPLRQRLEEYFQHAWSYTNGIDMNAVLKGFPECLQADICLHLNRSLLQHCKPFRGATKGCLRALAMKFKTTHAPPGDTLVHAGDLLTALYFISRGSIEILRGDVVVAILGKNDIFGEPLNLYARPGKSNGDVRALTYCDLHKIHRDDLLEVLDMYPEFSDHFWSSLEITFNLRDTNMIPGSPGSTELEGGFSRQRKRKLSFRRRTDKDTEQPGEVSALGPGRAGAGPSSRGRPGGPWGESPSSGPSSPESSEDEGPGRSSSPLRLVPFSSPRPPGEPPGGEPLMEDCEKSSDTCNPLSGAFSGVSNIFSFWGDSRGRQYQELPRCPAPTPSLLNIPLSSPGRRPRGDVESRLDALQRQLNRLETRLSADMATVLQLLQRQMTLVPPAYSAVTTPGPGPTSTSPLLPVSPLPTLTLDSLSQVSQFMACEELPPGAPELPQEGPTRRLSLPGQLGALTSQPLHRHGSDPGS
Kir21 block: inhibitors of mouse Kir2.1 inward-rectifier potassium channel; HEK293-Kir2.1, FluxOR thallium flux fluorescence; active compounds read low; B-score at 10 µM; actives 0.85% (n = 310,000);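 active = fluorescence ratio B-score at or below minus 3 SD of library scores, with starting-brightness B-score within 2 SD, cut at about -4.2 in these data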;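 note: channel flux triggered by added potassium and thallium sulfate stimulus; B-score of peak minus minimum fluorescence over baseline after thallium stimulus; more negative B-score means stronger Kir2.1 block with less thallium influx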
KCNQ1 inh valid: confirmation of human KCNQ1 potassium channel inhibitors; AID 588353; shares compounds with KCNQ1 block; inhibition, % at 10 µM; KCNQ1 cell line, FluxOR thallium flux fluorescence; actives 93% (n = 1,600);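 active = primary screen active, with duplicate mean exceeding buffer control mean plus 3 SD of buffer wells, cut at about 28% in these data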;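 note: 0% = buffer control ratio and 100% = XE991 inhibitor control ratio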
CHO KCNQ1 ctr: counter-screen for KCNQ1 inhibitors: effect in parental CHO cells. actives 21% (n = 1,600). parental CHO-K1, FluxOR thallium flux fluorescence ratio; active compounds read low; zero means no signal rise above baseline. shares compounds with KCNQ1 block. AID 588366. fluorescence ratio (Tl flux) at 10 µM;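 active = mean of duplicate thallium-flux fluorescence ratios in parental host cells more than 5 SD below the buffer control mean, cut at about 0.38 in these data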;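 note: ratio is peak minus minimum fluorescence divided by baseline fluorescence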
KCNQ1 ephys val: human KCNQ1 inhibition validated by electrophysiology. shares compounds with KCNQ1 block. KCNQ1-CHO cells, automated patch clamp current. calls only at 10 µM. actives 20% (n = 490). AID 624120;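 active = KCNQ1 current drop exceeding 3 SD of negative control wells, seen in both duplicate runs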;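 note: steady state current during a 2 s step from -80 to +40 mV; negative values mean current inhibition and positive values mean potentiation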
KCNQ2 inh: selectivity of KCNQ1 inhibitors: inhibition of rat KCNQ2 channel. shares compounds with KCNQ1 block. KCNQ2 cells, FluxOR thallium flux fluorescence. inhibition, % at 10 µM. actives 71% (n = 1,600). AID 651746;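 active = mean percent inhibition of the KCNQ2 thallium signal more than 5 SD above the buffer-only control wells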;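 note: KCNQ2 expressed in CHO cells; 0% = buffer control wells and 100% = XE-991 inhibitor control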
KCNQ1-KCNE1 inh: KCNQ1 inhibitor that also blocks human KCNQ1/KCNE1 channel. shares compounds with KCNQ1 block. KCNQ1/KCNE1 cells, FluxOR thallium flux fluorescence. inhibition, % at 10 µM. actives 77% (n = 1,600). AID 652147;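 active = mean percent inhibition of duplicate wells above the buffer-only control mean plus 3 SD of those controls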;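 note: 0% = buffer only wells and 100% = XE-991 inhibitor control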
Numbers without * were called inactive.

How did CC(C)(Cc1ccc(O)cc1)NC(=O)SCc1ccccc1 do in these assays?
KCNK3 inh: inactive; KCNQ1 pot: inactive; KCNK9 inh: inactive; KCNQ1 block: 7*; hERG protect: -10; Kir21 block: -1.1; KCNQ1 inh valid: 50*; CHO KCNQ1 ctr: 0.5; KCNQ2 inh: inactive; KCNQ1-KCNE1 inh: 78%*

How did CCCCNc1cc(C)nc(NCc2ccccc2)n1 do in these assays?
KCNK3 inh: inactive; KCNQ1 pot: inactive; KCNK9 inh: inactive; KCNQ1 block: 10*; hERG protect: -20; Kir21 block: -12*; KCNQ1 inh valid: 96*; CHO KCNQ1 ctr: 0.39; KCNQ1 ephys val: active; KCNQ2 inh: inactive; KCNQ1-KCNE1 inh: 77%*

How did O=C(NC1CCCCC1)C(c1ccco1)N(C(=O)C(F)(F)F)C1CC1 (stereo not given) do in these assays?
KCNK3 inh: inactive; KCNQ1 pot: inactive; KCNK9 inh: inactive; KCNQ1 block: 6*; hERG protect: -9; Kir21 block: 0; KCNQ1 inh valid: 74*; CHO KCNQ1 ctr: 0.47; KCNQ2 inh: inactive; KCNQ1-KCNE1 inh: 100%*

How did CC(=O)Nc1ccccc1OCC(=O)c1cc(C)n(Cc2cccs2)c1C do in these assays?
KCNK3 inh: -9.4*; KCNQ1 pot: inactive; KCNK9 inh: inactive; KCNQ1 block: 7*; hERG protect: -21; Kir21 block: -1; KCNQ1 inh valid: 110*; CHO KCNQ1 ctr: 0.42; KCNQ2 inh: 99%*; KCNQ1-KCNE1 inh: 38%*

What do the screens show for `Cc1c2c(nc3ccccc13)CC(C)(C)CC2=O`?
KCNK3 inh: inactive; KCNQ1 pot: inactive; KCNK9 inh: inactive; KCNQ1 block: inactive; hERG protect: -12; Kir21 block: -0.93

How did O=C(NC1CCCCC1)C1CCCN(S(=O)(=O)c2cccc3cccnc23)C1 (stereo not given) do in these assays?
KCNK3 inh: inactive; KCNQ1 pot: inactive; KCNK9 inh: inactive; KCNQ1 block: inactive; hERG protect: -14; Kir21 block: -0.01

Results for O=C(Cn1c(=O)oc2cc(S(=O)(=O)N3CCCCCC3)ccc21)NC1CCCCC1 ?
KCNK3 inh: inactive; KCNQ1 pot: inactive; KCNK9 inh: inactive; KCNQ1 block: inactive; hERG protect: -7; Kir21 block: 0.24

Results for CC(C)c1ccc(NC(=S)NCc2ccc3c(c2)OCO3)cc1 ?
KCNK3 inh: inactive; KCNQ1 pot: inactive; KCNK9 inh: inactive; KCNQ1 block: 8*; hERG protect: -15; Kir21 block: 1.8; KCNQ1 inh valid: 82*; CHO KCNQ1 ctr: 0.51; KCNQ2 inh: inactive; KCNQ1-KCNE1 inh: 61%*

How did Cc1cc(C)n(CC(=O)N2CCCC(N3CCN(c4ccc(F)cc4)CC3)C2)n1 (stereo not given) do in these assays?
KCNK3 inh: inactive; KCNQ1 pot: inactive; KCNK9 inh: inactive; KCNQ1 block: inactive; hERG protect: -8; Kir21 block: 0.17

How did COc1ccc(-c2cn[nH]c2-c2ccc(OCc3ccccc3)cc2O)cc1 do in these assays?
KCNK3 inh: inactive; KCNQ1 pot: inactive; KCNK9 inh: -6.7*; KCNQ1 block: 7*; hERG protect: -9; Kir21 block: 0.72; KCNQ1 inh valid: 107*; CHO KCNQ1 ctr: 0.43; KCNQ1 ephys val: inactive; KCNQ2 inh: 91%*; KCNQ1-KCNE1 inh: 130%*

How did CC(=O)Nc1ccc(CN2CCCC(C(=O)c3cccc(C(F)(F)F)c3)C2)cc1 (stereo not given) do in these assays?
KCNK3 inh: inactive; KCNQ1 pot: inactive; KCNK9 inh: inactive; KCNQ1 block: inactive; hERG protect: -11; Kir21 block: -0.88

How did COc1ccc([N+](=O)[O-])cc1-c1[nH]c(-c2ccc(C(=O)O)cc2)nc1-c1ccccc1 do in these assays?
KCNK3 inh: inactive; KCNQ1 pot: inactive; KCNK9 inh: inactive; KCNQ1 block: inactive; hERG protect: -8; Kir21 block: -0.35

How did Cc1ccc(CNC(=S)NC2CCC(C(C)(C)C)CC2)cc1 (stereo not given) do in these assays?
KCNK3 inh: inactive; KCNQ1 pot: inactive; KCNK9 inh: inactive; KCNQ1 block: 13*; hERG protect: -19; Kir21 block: -2.6; KCNQ1 inh valid: 108*; CHO KCNQ1 ctr: 0.45; KCNQ1 ephys val: inactive; KCNQ2 inh: 84%*; KCNQ1-KCNE1 inh: 80%*

Results for O=C(COc1ccccc1)NC(NC(=S)Nc1ccccc1O)C(Cl)(Cl)Cl (stereo not given) ?
KCNK3 inh: inactive; KCNQ1 pot: inactive; KCNK9 inh: inactive; KCNQ1 block: 9*; hERG protect: -16; Kir21 block: 1.9; KCNQ1 inh valid: 78*; CHO KCNQ1 ctr: 0.48; KCNQ2 inh: 92%*; KCNQ1-KCNE1 inh: 53%*

How did Cn1cnc([N+](=O)[O-])c1S(=O)(=O)Oc1ccc(Cl)cc1 do in these assays?
KCNK3 inh: inactive

What do the screens show for `COc1cccc(NC(=O)c2ccco2)c1`?
KCNK3 inh: inactive; KCNQ1 pot: inactive; KCNK9 inh: inactive; KCNQ1 block: inactive; hERG protect: -7; Kir21 block: -1.1

Results for CCOC(=O)c1c(-c2ccc(C)o2)csc1NC(=O)CSc1ncn[nH]1 ?
KCNK3 inh: inactive; KCNQ1 pot: inactive; KCNK9 inh: inactive; KCNQ1 block: inactive; hERG protect: -12; Kir21 block: -2.2

What do the screens show for `COc1ccc(OC)c(NC(=O)CSc2nc3scc(C)c3c(=O)[nH]2)c1`?
KCNK3 inh: inactive; KCNQ1 pot: inactive; KCNK9 inh: inactive; KCNQ1 block: inactive; hERG protect: -1; Kir21 block: 2.1

How did COc1ccc(Cl)cc1S(=O)(=O)N1CCN(C)CC1 do in these assays?
KCNK3 inh: inactive; KCNQ1 pot: inactive; KCNK9 inh: inactive; KCNQ1 block: inactive; hERG protect: -7; Kir21 block: -1.7

What do the screens show for `CCNc1ncnc2c1cnn2C1CCCCO1` (stereo not given)?
KCNK3 inh: inactive

Results for NCC12CC3CC(C1)CC(c1ccc(Br)cc1)(C3)C2 ?
KCNK3 inh: inactive; KCNQ1 pot: inactive; KCNK9 inh: inactive; KCNQ1 block: 6*; hERG protect: -17; Kir21 block: -9.5*; KCNQ1 inh valid: 66*; CHO KCNQ1 ctr: 0.43; KCNQ2 inh: inactive; KCNQ1-KCNE1 inh: 124%*

Compound activity deposited in PubChem by Johns Hopkins Ion Channel Center.
